“Also recorded” adds a separate entry of the source.
Key:
[1] = Circular dichroism of AKB peptides; assay type: physicochemical; settings: 0.1 M Tris pH 8.5, Jasco J-810
[2] = test system: PKA:AKAP interaction; settings: through an allosteric effect away from the D/D domain; ref [32]; cited from earlier work
[3] = test system: PKA-RIβ; test: Confocal colocalization with PKA-RIβ-mKO2 in HeLa cells; assay type: cell-based; settings: transfected, confocal, unstimulated
In short: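 HeLa cells co-expressed GFP-tagged smAKAP (wild type, S66E or S66D) with mKO2-tagged PKA-RIα or RIβ. Cells were washed in ice-cold PBS, fixed in ice-cold 4% formaldehyde in PBS, washed twice and imaged by confocal microscopy through a 63× oil objective. Stimulated cells received calyculin A plus 8-CPT-cAMP and were imaged live.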

[4] = test system: PKA-RIα; test: Confocal colocalization with PKA-RIα in HeLa cells; assay type: cell-based; settings: transfected, confocal, PKA-RIα-mCherry
[5] = test system: PKG Iα; test: 32P phosphorylation assay with PKG Iα; assay type: biochemical; settings: PKG Iα 20 nM, pH 7.5; n = 3
In short: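 Substrate was His-tagged human smAKAP (wild type, or S66D with PKA-Cα) at 10 μM. It was incubated with 20 nM recombinant kinase in 50 mM MOPS pH 7.5 containing 10 mM MgCl2, 200 μM ATP and [32P]ATP. Aliquots were quenched in 30% acetic acid at 0, 5, 10 and 15 min. Results are means ± SD of 3 independent experiments.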

With IVILEYAHRLDQDILCDALQQWAC [AKB-S66D] as the compound, how does the “secondary structure by CD” value [1] read?
The value was “no secondary structure”.

Which “inhibition of PKA binding to AKAPs” value [2] does the source give for Nc1cc(Cc2ccc(O)c(N)c2)ccc1O [FMP-API-1] here?
The value was “inhibit the binding of PKA to AKAPs”.

Which “colocalization with PKA-RIβ-mKO2” value [3] does the source give for “smAKAP-wt-GFP: wild-type smAKAP GFP fusion expressed in transfected cells” here?
Its value is “strong colocalization along the plasma membrane; also recorded: colocalization at the plasma membrane”.

And the “colocalization with PKA-RIα” value [4]?
The value was “strong colocalization along the plasma membrane”.

Which “secondary structure by CD” value [1] does the source give for IVILEYAHRLEQDILCDALQQWAC [AKB-S66E] here?
Its value is “no secondary structure”.

With “His6-smAKAP: recombinant human His-tagged smAKAP (wt), called smAKAP-wt in the phosphorylation assay” as the compound, how does the “phosphorylation by PKG Iα compared with PKA” value [5] read?
Its value is “only PKA phosphorylated”.

With IVILEYAHRLSQDILCDALQQWAC [AKB-wt] as the compound, how does the “α-helix propensity by CD” value [1] read?
Its value is ~ 45%.

Which “secondary structure by CD” value [1] does the source give for IVILEYAHRLpSQDILCDALQQWAC [AKB-pSer66] here?
The value was “no secondary structure”.
